# Rev-erbA mod: modulators of human Rev-erb alpha DNA binding; 370,000 tested, 0.79% active; Rev-erbα–FITC-DNA binding, fluorescence polarization, 90 min; activity, % at 10 µM; AID 1259318;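 active means activity above about 14%, limit read from the data; passing the limit was not always enough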;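 further: 0% = DMSO wells with 35 nM protein and 100% = DMSO wells with 750 nM protein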
# ASAP1 GAP inh: inhibitors of human ASAP1 ArfGAP activity. inhibition, % at 16.5 µM. 360,000 tested, 0.19% active. ASAP1-stimulated ARF1 GTP hydrolysis, GDP FP detection. AID 624377. Q9ULH1; in the data active means inhibition above about 25%;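 further: 0% = vehicle with enzyme and substrate and 100% = no enzyme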
# Target sequence (Q9ULH1 325-724 limits assumed): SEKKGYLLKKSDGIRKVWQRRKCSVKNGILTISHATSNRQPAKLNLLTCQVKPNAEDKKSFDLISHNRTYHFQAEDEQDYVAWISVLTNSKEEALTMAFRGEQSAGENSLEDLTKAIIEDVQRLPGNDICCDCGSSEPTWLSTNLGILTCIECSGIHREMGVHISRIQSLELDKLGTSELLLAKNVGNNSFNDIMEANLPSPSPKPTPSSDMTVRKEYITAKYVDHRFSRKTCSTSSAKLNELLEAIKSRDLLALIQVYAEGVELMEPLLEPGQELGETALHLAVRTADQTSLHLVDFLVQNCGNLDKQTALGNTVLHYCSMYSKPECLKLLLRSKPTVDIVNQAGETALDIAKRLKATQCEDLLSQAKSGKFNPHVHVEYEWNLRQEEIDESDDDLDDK
# bovine MsrA act: bovine methionine sulfoxide reductase A activation | purified bovine MsrA, absorbance read-out | 360,000 tested, 0.3% active | activation, % at 10.6 µM; in the data active means activation above about 7.5%;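 further: 0% = vehicle and 100% = reference activator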
# MsrA inh: bovine MsrA inhibition. purified bovine MsrA, absorbance read-out. inhibition, % at 15.5 µM. 360,000 tested, 0.75% active;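 further: 0% = vehicle wells with enzyme and 100% = reference inhibitor wells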
# sPLA2-III inh: Blocks human group III sPLA2 activity | 370,000 tested, 0.56% active | inhibition, % at 12.2 µM | QFRET BODIPY PC-A2 liposome hydrolysis, fluorescence | Q9NZ20;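 active means inhibition above mean plus 3 SD of compounds lying within the high and low control bounds, cut at about 19% in these data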;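 further: 0% = median of test compound wells and 100% = no enzyme DMSO wells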
# ARFGAP1 inh: rat ARFGAP1 inhibition; inhibition, % at 16.5 µM; 360,000 tested, 0.26% active; Arfgap1-stimulated ARF1 GTP hydrolysis, GDP FP detection;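 active means inhibition above a per-plate limit, mean inhibition of low control wells plus 3 SD, cut at about 25% in these data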;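 further: 0% = DMSO wells with enzyme and 100% = wells lacking Arfgap1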
# Target sequence (Q62848 1-136 limits assumed): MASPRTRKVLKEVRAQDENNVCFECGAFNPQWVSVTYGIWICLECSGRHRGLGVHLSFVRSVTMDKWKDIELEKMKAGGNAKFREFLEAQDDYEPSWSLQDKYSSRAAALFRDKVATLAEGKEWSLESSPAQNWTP
#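 system = rat Arfgap1 catalytic domain, aa 1-136 | technique = FP, GDP Alexa 633 tracer displaced from anti-GDP antibody, 620/688 nm | compound = one concentration, 16.5 µM, DMSO 1.26% | medium = HEPES-based buffer, pH 7.5 | timing = compound-enzyme preincubation 20 min, reaction 120 min, detection 60 min, 25 °C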
# MsrA conf: bovine MsrA inhibition, confirmed; shares compounds with MsrA inh; purified bovine MsrA, absorbance read-out; inhibition, % at 15.5 µM; 2,300 tested, 41% active; AID 651822;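 further: coupled to thioredoxin reductase with NADPH and selenocystamine and DMSO as substrate; 0% = vehicle only and 100% = full effect of reference inhibitor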
# Active calls of the source: *; / = no result shown. A selection: hits, their analogues and other compounds. The true share with any hit is near 2.7%. Unless noted, no stated cut-off is given here; in the data, active means inhibition above about 4.5%; inactive means the rest.
SMILES,Rev-erbA mod,ASAP1 GAP inh,bovine MsrA act,MsrA inh,sPLA2-III inh,ARFGAP1 inh,MsrA conf
COc1ccc(-c2nc3ncccc3o2)cc1NC(=O)c1cccs1,6,-1,-3,4,8,7,/
O=C(N=Nc1c(O)[nH]c2ccccc12)c1ccccc1NS(=O)(=O)c1cccs1,5,0,-11,4.8*,-7,3,4
CC(=O)NN1C(=O)c2ccccc2NC1c1ccc(N(C)C)cc1 (stereo not drawn),3,-4,-7,6.3*,12,-5,1
CCCCOc1ccc(/C(O)=C2/C(=O)C(=O)N(CCN(C)C)C2c2ccc(O)c(OC)c2)cc1 (stereo not drawn),2,-11,-2,8.1*,-5,5,0
COc1ccccc1C1Nc2ccccc2NC2=C1C(=O)CC(C)(C)C2 (stereo not drawn),0,0,-4,5.4*,8,3,4
N/C(=N\N=C\c1cccc(O)c1)c1nonc1N,-5,-17,-2,6.0*,5,0,3
CS(=O)(=O)c1ccc(Cl)c(NC(=O)c2ccc(-n3cncn3)c([N+](=O)[O-])c2)c1,-4,-6,-4,1,9,-3,/
N#C/C(=N\O)c1nc2ccccc2[nH]1,-2,2,-6,3,-19,2,/
Cc1ccc(/C=C2\C(=N)N3N=C(CC(=O)N4CCOCC4)SC3=NC2=O)o1,-1,7,-4,5.2*,-22,-4,4
CC(C)(C)Nc1nc(SCC(=O)Nc2ccccc2)nc(N2CCOCC2)n1,-2,8,-6,0,-19,-5,/
O=C(Oc1ccccc1)n1c(=S)oc2ccccc21,0,6,3,0,14,2,/
Nc1ccc2nc(-c3cc(Cl)c(N)c(Cl)c3)[nH]c2c1,-6,4,-11,4.8*,5,-5,5.6*
CN(C)/C=N/c1nc2nccc(-c3cccc(Cl)c3)n2n1,-2,0,-3,2,-2,4,/
C[n+]1ccccc1/C=C/c1ccc([N+](=O)[O-])cc1,2,-6,-3,6.0*,9,0,6.8*
O=C1CCCCC(=O)[C@H](O)C[C@H](COCc2ccccc2)O1,-5,-15,-3,0,2,-9,/
CCC(=O)OCCNc1cc(Sc2nc3ccccc3[nH]2)c2nonc2c1[N+](=O)[O-],-1,2,-17,5.0*,-6,6,2
COc1ccc(-c2cc(C(F)(F)F)nc(SCCC(=O)N3CCN(C)CC3)n2)cc1,7,-5,-8,0,2,-2,/
CN(CCCOC(=O)c1cc2ccccc2o1)C1CN(Cc2cn(Cc3ccccc3C(F)(F)F)nn2)S(=O)(=O)C1 (stereo not drawn),2,/,/,/,-3,/,/
O=C(NN=Cc1ccc(OC(F)F)cc1)c1ccc(NS(=O)(=O)c2cccs2)cc1,2,8,-5,5.5*,-2,2,3
O=C(O)C[C@H](O)C[C@H](O)/C=C/c1c(C2CC2)nc2ccccc2c1-c1ccc(F)cc1,1,/,/,/,/,/,/
O=C1C(=O)N(CCCN2CCOCC2)C(c2ccc([N+](=O)[O-])cc2)/C1=C(/O)c1ccc2c(c1)OCO2 (stereo not drawn),0,-14,-4,5.7*,-2,-3,3
O=C(NC1CC1c1ccccc1)N1CCC(c2nc3ccc(Cl)cc3[nH]2)CC1 (stereo not drawn),-7,/,/,/,1,/,/
Nc1cc(N)nc(SCC(=O)NCCC2=CCCCC2)n1,3,10,-3,0,0,8,/
C#CCNC(=O)C[C@H]1C[C@@]2(C(=O)OC)C(=C[C@H](C(C)(C)C)O[C@@H]2C)N(Cc2ccco2)C1=O,6,/,/,/,-2,/,/
O=C(O)CC1S/C(=N/N=C/C=C/c2ccccc2[N+](=O)[O-])NC1=O (stereo not drawn),-1,-2,-4,6.2*,-2,8,6.3*
SMILES,Rev-erbA mod,ASAP1 GAP inh,bovine MsrA act,MsrA inh,sPLA2-III inh,ARFGAP1 inh,MsrA conf
CCC1=[N+](C)CCn2c(C)ccc21,-4,7,-3,6.5*,5,2,4
O=[N+]([O-])c1cccc(-c2ccc(C(=S)N3CCOCC3)o2)c1,13,4,-7,5.1*,2,0,5.6*
COc1cc(/C=N/NC(=O)c2cccnc2)cc(Br)c1O,-2,2,-10,4.7*,0,-17,4
Cc1cc(NC(=O)/C(C#N)=C/c2ccco2)n(-c2ccccc2)n1,4,4,-4,8.7*,-14,-2,4
CC(SC(C)C(=O)NN=Cc1c[nH]c2ccccc12)C(=O)NN=Cc1c[nH]c2ccccc12 (stereo not drawn),2,4,-2,5.0*,-50,0,1
CC(=O)[C@H]1CCC2C3CC=C4C[C@@H](OC(=O)CCC(=O)O)CC[C@]4(C)C3CC[C@@]21C (stereo partly drawn),-3,/,/,/,/,/,/
CCc1nonc1NC(=O)c1oc2ccccc2c1C,0,17,-5,0,-1,-5,/
C=CCSc1nc2sc3c(c2c(=O)n1-c1ccccc1)CCN(C)C3,-2,-9,0,4.9*,-5,-7,1
Cc1cc(C)nc(N/N=C/c2ccco2)n1,-3,-3,-3,4,-1,-6,/
CC1(Cc2cc(Cl)ccc2C(F)(F)F)C(=O)Nc2ccc(OC(F)(F)F)cc21 (stereo not drawn),/,/,0,/,/,/,/
Cc1cccc(NC(=O)/C(C#N)=C\c2cc(C)n(-c3ccc(C(=O)O)cc3)c2C)c1,-1,-16,-4,4.7*,-15,-4,4
COc1ccc(OC)c(CN2C(=O)COc3ccccc3C2c2nnnn2C2CCCC2)c1 (stereo not drawn),-2,/,/,/,-2,/,/
CC(=O)Nc1ccc(NC2=C/C(=N/S(=O)(=O)c3cccs3)c3ccccc3C2=O)cc1,-1,20,1,47*,-7,9,44*
O=C(N/N=C/c1ccc(N2CCOCC2)cc1)c1ccc(NS(=O)(=O)c2cccs2)cc1,-6,-4,-7,6.8*,-5,7,6.4*
C(=N\Nc1nc2ccccc2[nH]1)/c1ccncc1,1,-14,-4,5.0*,9,0,2
CCCC1CCC2(CC1)CCC2OC(=O)Nc1ccc(F)cc1 (stereo not drawn),4,/,/,/,-6,/,/
COC(=O)COc1ccc(/C=C2/NC(=O)N(CC(=O)OC)C2=O)cc1,0,-7,-4,5.5*,-2,-4,5.4*
Nc1nc2c(ncn2[C@@H]2O[C@H](CNCc3cnc(N4CCOCC4)s3)[C@@H](O)[C@H]2O)c(=O)[nH]1,2,3,-13,0,13,8,/
CCCCN(C)c1c(C)nc2ccc(C(=O)Nc3cc(-c4ccccc4)ccc3OC)cn12,0,2,-5,0,-5,6,/
CCCCn1c(SC(C)C(N)=O)nc2cc(C(=O)OC)ccc2c1=O (stereo not drawn),-5,12,-8,1,0,7,/
CCOC(=O)c1cnc(Nc2nc3ccccc3o2)nc1C,4,2,-1,1,12,0,/
Cc1nn(-c2ccccc2)c(N2CCCC2)c1/C=N/NC(=O)c1cc(-c2ccccc2)nc2ccccc12,1,8,-5,4.6*,4,-10,/
Cc1nc2ccc(NC(=O)c3cc([N+](=O)[O-])cc([N+](=O)[O-])c3Cl)cc2s1,3,12,2,5.5*,-9,-7,2

# High-throughput results (PubChem BioAssay)
